The target of experiment [1] is T1, Myelin-associated glycoprotein (Homo sapiens, UniProt P20916).
T1 sequence (P20916 whole entry): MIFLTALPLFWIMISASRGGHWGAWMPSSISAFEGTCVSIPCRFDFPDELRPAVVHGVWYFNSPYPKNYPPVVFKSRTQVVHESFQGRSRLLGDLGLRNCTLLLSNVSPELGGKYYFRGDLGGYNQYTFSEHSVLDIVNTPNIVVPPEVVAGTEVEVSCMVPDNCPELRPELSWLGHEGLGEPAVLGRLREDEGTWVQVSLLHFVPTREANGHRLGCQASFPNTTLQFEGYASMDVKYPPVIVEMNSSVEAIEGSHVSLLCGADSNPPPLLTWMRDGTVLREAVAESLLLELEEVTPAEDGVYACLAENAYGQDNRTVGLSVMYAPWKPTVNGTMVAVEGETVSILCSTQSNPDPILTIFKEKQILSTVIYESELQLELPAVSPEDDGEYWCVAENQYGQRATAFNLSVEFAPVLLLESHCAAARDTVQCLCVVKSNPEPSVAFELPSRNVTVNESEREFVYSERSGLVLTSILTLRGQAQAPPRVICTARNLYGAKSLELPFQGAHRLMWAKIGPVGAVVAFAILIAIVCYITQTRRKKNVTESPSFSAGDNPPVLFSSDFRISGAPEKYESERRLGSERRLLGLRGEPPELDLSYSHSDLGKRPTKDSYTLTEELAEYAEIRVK
Put plainly: Inhibition of MAG. The method, boiled down: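 Competition format: MAG-Fc chimera binding to a polymeric ligand adsorbed on plate wells, with the inhibitor titrated to give IC50. Each compound was run in triplicate and assayed on three separate days, each time alongside at least one other compound to check for drift. IC50 is the mean and standard deviation of the three separate assays.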

The target in experiment [2] is T1, Myelin-associated glycoprotein. Put plainly: Binding affinity to wild type MAG at 400 uM by Isothermal titration calorimetry.
The target is the same in experiment [3]. Put plainly: Inhibition of MAG -Fc chimera expressed in CHO cells using NeuAc alpha2-3Galbeta1-4GlcNAc-R coupled biotinylated polyacrylamide after 30 mins by ELISA. It counts as cell-based. Summed up:
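Each compound was run in triplicate and assayed on three separate days, each time alongside at least one other compound to check for drift. IC50 is the mean and standard deviation of the three separate assays.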

The target is the same in experiment [4]. The experiment in a line: Binding affinity to MAG. The method, boiled down: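 Competitive inhibition of MAG-Fc chimera binding to a polymeric ligand adsorbed in microplate wells, run in triplicate. Each compound was assayed three times on separate days, alongside at least one other compound, and the IC50 reported as mean and standard deviation. Apparent Kd values were calculated from IC50 against a reference ligand whose Kd was measured by isothermal titration calorimetry.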

For the compound `CC(=O)N[C@H]1[C@@H](O[C@H](C)[C@H](N)C(=O)O)O[C@H](CO)[C@H](O)[C@@H]1O[C@@H]1O[C@H](CO)[C@H](O)[C@H](O[C@]2(C(=O)O)C[C@H](O)[C@@H](NC(C)=O)[C@H]([C@H](O)[C@H](O)CO)O2)[C@H]1O`, the half-inhibitory concentration (IC50) in experiment [1] turned out to be 1.2 µM.

The compound `COC(=O)[C@@H](NC(C)=O)[C@@H](C)O[C@H]1O[C@H](CO)[C@H](O)[C@H](O[C@@H]2O[C@H](CO)[C@H](O)[C@H](O[C@]3(C(=O)O)C[C@H](O)[C@@H](NC(C)=O)[C@H]([C@H](O)[C@H](O)CO)O3)[C@H]2O)[C@H]1NC(C)=O` yielded a Kd in experiment [2] of 1.9 µM. The compound further yielded an IC50 in experiment [3] of 1.2 µM.

As for `COC(=O)[C@@H](NC(C)=O)[C@@H](C)O[C@H]1O[C@H](CO)[C@H](O)[C@H](O[C@@H]2O[C@H](CO)[C@H](O)[C@H](O[C@]3(C(=O)O)C[C@H](O)[C@@H](NC(C)=O)[C@H]([C@H](O)[C@H](O)CNC(=O)c4ccc(F)cc4)O3)[C@H]2O)[C@H]1NC(C)=O`, the dissociation constant (Kd) in experiment [2] is 0.13 µM. The 50% inhibitory concentration (IC50) in experiment [3] is 0.079 µM.

Take `CC(=O)N[C@H]1[C@H](OCC[Si](C)(C)C)O[C@H](CO)[C@H](O)[C@@H]1O[C@@H]1O[C@H](CO)[C@H](O)[C@H](O[C@]2(C(=O)O)C[C@H](O)[C@@H](NC(C)=O)[C@H]([C@H](O)[C@H](O)CO)O2)[C@H]1O`: binding in experiment [4] was put at a Kd of 180 µM.

For `COC(=O)[C@@H](NC(C)=O)[C@@H](C)O[C@H]1O[C@H](CO[C@]2(C(=O)O)C[C@H](O)[C@@H](NC(C)=O)[C@H]([C@H](O)[C@H](O)CNC(=O)c3ccc(F)cc3)O2)[C@H](O)[C@H](O[C@@H]2O[C@H](CO)[C@H](O)[C@H](O)[C@H]2O)[C@H]1NC(C)=O`, the Kd in experiment [2] came to 1.76 µM. This compound registered an IC50 in experiment [3] of 1.1 µM.

`CC(=O)N[C@@H]1[C@@H](O[C@@H]2O[C@H](CO)[C@H](O)[C@H](O[C@]3(C(=O)O)C[C@H](O)[C@@H](NC(C)=O)[C@H]([C@H](O)[C@H](O)CO)O3)[C@H]2O)[C@@H](O)[C@@H](CO)O[C@H]1Sc1ccc(C)cc1` showed a 50% inhibitory concentration (IC50) in experiment [1] of 272 µM.

Compound `COC(=O)[C@@H](NC(C)=O)[C@@H](C)O[C@H]1O[C@H](CO[C@]2(C(=O)O)C[C@H](O)[C@@H](NC(C)=O)[C@H]([C@H](O)[C@H](O)CNC(=O)c3ccc(Cl)cc3)O2)[C@H](O)[C@H](O[C@@H]2O[C@H](CO)[C@H](O)[C@H](O)[C@H]2O)[C@H]1NC(C)=O` gave a dissociation constant Kd in experiment [2] of 1 µM. In addition, the midpoint of inhibition in experiment [3], the IC50, lay at 0.64 µM.

Turning to `COC(=O)[C@@H](NC(C)=O)[C@@H](C)O[C@H]1O[C@H](CO)[C@H](O)[C@H](O[C@@H]2O[C@H](CO)[C@H](O)[C@H](O[C@]3(C(=O)O)C[C@H](O)[C@@H](NC(C)=O)[C@H]([C@H](O)[C@H](O)CNC(=O)c4ccccc4)O3)[C@H]2O)[C@H]1NC(C)=O`, binding in experiment [2] was characterised by a dissociation constant (Kd) of 1 µM. Moreover, in experiment [3], it took 0.65 µM to reach half-maximal inhibition (IC50).

In experiment [1], `CC(=O)N[C@H]1[C@@H](O[C@H](C)[C@H](N)C(=O)O)O[C@H](CO[C@]2(C(=O)O)C[C@H](O)[C@@H](NC(C)=O)[C@H]([C@H](O)[C@H](O)CO)O2)[C@H](O)[C@@H]1O[C@@H]1O[C@H](CO)[C@H](O)[C@H](O[C@]2(C(=O)O)C[C@H](O)[C@@H](NC(C)=O)[C@H]([C@H](O)[C@H](O)CO)O2)[C@H]1O` returned a concentration for half-maximal inhibition (IC50) of 0.3 µM.

Turning to `COC(=O)[C@@H](NC(C)=O)[C@@H](C)O[C@H]1O[C@H](CO[C@]2(C(=O)O)C[C@H](O)[C@@H](NC(C)=O)[C@H]([C@H](O)[C@H](O)CO)O2)[C@H](O)[C@H](O[C@@H]2O[C@H](CO)[C@H](O)[C@H](O)[C@H]2O)[C@H]1NC(C)=O`, the affinity in experiment [2], expressed as Kd, was 13 µM. The midpoint of inhibition in experiment [3], the IC50, lay at 7.9 µM.

Compound `O=C(CF)N[C@H]1[C@H]([C@H](O)[C@H](O)CNC(=O)c2ccccc2)O[C@@](OCc2cccc(F)c2F)(C(=O)O)C[C@@H]1O` showed a Kd in experiment [4] of 0.5 µM.

Compound `COC(=O)[C@@H](NC(C)=O)[C@@H](C)O[C@H]1O[C@H](CO[C@]2(C(=O)O)C[C@H](O)[C@@H](NC(C)=O)[C@H]([C@H](O)[C@H](O)CNC(=O)c3ccc(F)cc3)O2)[C@H](O)[C@H](O[C@@H]2O[C@H](CO)[C@H](O)[C@H](O[C@]3(C(=O)O)C[C@H](O)[C@@H](NC(C)=O)[C@H]([C@H](O)[C@H](O)CO)O3)[C@H]2O)[C@H]1NC(C)=O` gave a Kd in experiment [2] of 0.015 µM. Besides, 0.009 µM corresponded to half-maximal inhibition in experiment [3] (IC50).

`CC(=O)N[C@H]1[C@H]([C@H](O)[C@H](O)CNC(=O)c2ccccc2)O[C@@](O[C@H]2[C@@H](O)[C@@H](CO)O[C@@H](O[C@H]3[C@@H](O)[C@@H](CO)O[C@@H](OCC[Si](C)(C)C)[C@@H]3O)[C@@H]2O)(C(=O)O)C[C@@H]1O`: the dissociation constant (Kd) in experiment [4] came to 32 µM.

`CC(=O)N[C@H]1[C@@H](OCc2ccccc2)O[C@H](CO)[C@H](O)[C@@H]1O[C@@H]1O[C@H](CO)[C@H](O)[C@H](O[C@]2(C(=O)O)C[C@H](O)[C@@H](NC(C)=O)[C@H]([C@H](O)[C@H](O)CO)O2)[C@H]1O`: the IC50 in experiment [1] was 52 µM.

In experiment [2], `COC(=O)[C@@H](NC(C)=O)[C@@H](C)O[C@H]1O[C@H](CO[C@]2(C(=O)O)C[C@H](O)[C@@H](NC(C)=O)[C@H]([C@H](O)[C@H](O)CO)O2)[C@H](O)[C@H](O[C@@H]2O[C@H](CO)[C@H](O)[C@H](O[C@]3(C(=O)O)C[C@H](O)[C@@H](NC(C)=O)[C@H]([C@H](O)[C@H](O)CNC(=O)c4ccc(F)cc4)O3)[C@H]2O)[C@H]1NC(C)=O` showed a Kd of 0.48 µM. The compound further showed an IC50 in experiment [3] of 0.3 µM.

On to `COC(=O)[C@@H](NC(C)=O)[C@@H](C)O[C@H]1O[C@H](CO)[C@H](O)[C@H](O[C@@H]2O[C@H](CO)[C@H](O)[C@H](O[C@]3(C(=O)O)C[C@H](O)[C@@H](NC(C)=O)[C@H]([C@H](O)[C@H](O)CNC(=O)c4ccc(Cl)cc4)O3)[C@H]2O)[C@H]1NC(C)=O`, for which the affinity in experiment [2], expressed as Kd, was 1 µM. Besides, in experiment [3], the IC50 amounted to 0.61 µM.

The values above are taken from ChEMBL document CHEMBL1833949, “High affinity sialoside ligands of myelin associated glycoprotein” (Bioorg Med Chem Lett, 2011).
